According to ChEMBL document CHEMBL5724801, “EUbOPEN Chemogenomics Library - Multiplex” (2024):
Values joined by “and” are separate entries in the source; they are usually repeats but may differ in a detail not shown here. Identical values can stand only once.

Test system: HEK-293T
Assay: Multiplex assay against HEK293T
Assay type: toxicity, cell-based
Conditions: human
Procedure, shortened: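 Compound was added to live cells that had been stained at seeding with Hoechst33342, BioTracker Green Microtubule Cytoskeleton Dye, MitoTracker Red and Annexin V Alexa Fluor 680, and imaging followed on a CQ1 microscope at 37°C and 5% CO2. CellPathfinder machine-learning gating divided cells into Hoechst high-intensity objects or normal cells, normal cells into healthy, pyknosed or fragmented nuclei, and pyknosed cells into mitotic or apoptotic. Tubulin, mitochondrial-mass and membrane-permeability phenotypes are per cents of healthy-nucleus cells.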

[1] = 12 h, 1 µM, compound concentration 1 uM
[2] = 12 h, 10 µM, compound concentration 10 uM
[3] = 24 h, 1 µM, compound concentration 1 uM
[4] = 24 h, 10 µM, compound concentration 10 uM
[5] = 48 h, 1 µM, compound concentration 1 uM
[6] = 48 h, 10 µM, compound concentration 10 uM

For `S=c1[nH]nc(-c2cccs2)n1-c1ccccc1`, the “Population Apoptotic (%)” value [1] was 14.62% and 11.2%, the “Population Fragmented Nuclei (%)” value [1] was 2.05% and 4.52% and the “Population Hoechst High Intensity Objects (%)” value [1] was 1.01% and 0%. For the same compound, the “Population Membrane Permeable-Phenotype (%)” value [1] was 0% and 4.35%, the “Population Mitochondria Different-Phenotype (%)” value [1] was 35.03% and 21.74% and the “Population Mitotic Cells (%)” value [1] was 85.38% and 88.8%. The “Population Normal (%)” value [1] was 98.99% and 100%, the “Population Pyknosed Nuclei (%)” value [1] was 44.37% and 80.65% and the “Total Cell Count” value [1] was 296 and 155. For the same compound, the “Population Apoptotic (%)” value [2] was 8.82% and 18.42%, the “Population Fragmented Nuclei (%)” value [2] was 0.89% and 2.82% and the “Population Hoechst High Intensity Objects (%)” value [2] was 0%. For the same compound, the “Population Membrane Permeable-Phenotype (%)” value [2] was 0%, the “Population Mitotic Cells (%)” value [2] was 91.18% and 81.58% and the “Population Normal (%)” value [2] was 100%. For the same compound, the “Population Pyknosed Nuclei (%)” value [2] was 40.24% and 80.28%, the “Population Tubulin-Different-Phenotype (%)” value [2] was 9.05% and 25% and the “Total Cell Count” value [2] was 338 and 142. For the same compound, the “Population Apoptotic (%)” value [3] was 11.36% and 17.16%, the “Population Fragmented Nuclei (%)” value [3] was 1.73% and 2.2% and the “Population Hoechst High Intensity Objects (%)” value [3] was 0.76% and 0%. For the same compound, the “Population Membrane Permeable-Phenotype (%)” value [3] was 0.26% and 2.27%, the “Population Mitochondria Different-Phenotype (%)” value [3] was 13.46% and 15.91% and the “Population Mitotic Cells (%)” value [3] was 88.64% and 82.84%. The “Population Normal (%)” value [3] was 99.24% and 100%, the “Population Pyknosed Nuclei (%)” value [3] was 25.38% and 73.63% and the “Population Tubulin-Different-Phenotype (%)” value [3] was 8.97% and 6.82%. For the same compound, the “Total Cell Count” value [3] was 524 and 182, the “Population Apoptotic (%)” value [4] was 17.95% and 22% and the “Population Fragmented Nuclei (%)” value [4] was 1.78% and 2.9%. For the same compound, the “Population Hoechst High Intensity Objects (%)” value [4] was 0%, the “Population Membrane Permeable-Phenotype (%)” value [4] was 0.53% and 0% and the “Population Mitochondria Different-Phenotype (%)” value [4] was 11.35% and 2.94%. The “Population Mitotic Cells (%)” value [4] was 82.05% and 78%, the “Population Normal (%)” value [4] was 100% and the “Population Tubulin-Different-Phenotype (%)” value [4] was 9.76% and 8.82%. The “Population Fragmented Nuclei (%)” value [5] was 2.52% and 0.96%, the “Population Healthy Nuclei (%)” value [5] was 87.46% and 66.83% and the “Population Hoechst High Intensity Objects (%)” value [5] was 0.07% and 0%. For the same compound, the “Population Membrane Permeable-Phenotype (%)” value [5] was 4.24% and 5.04%, the “Population Mitochondria Different-Phenotype (%)” value [5] was 13.4% and 16.55% and the “Population Mitotic Cells (%)” value [5] was 94.07% and 77.61%. For the same compound, the “Population Normal (%)” value [5] was 99.93% and 100%, the “Population Apoptotic (%)” value [6] was 10.32% and 16.67% and the “Population Fragmented Nuclei (%)” value [6] was 2.79% and 3.68%. For the same compound, the “Population Healthy Nuclei (%)” value [6] was 86.89% and 63.19%, the “Population Hoechst High Intensity Objects (%)” value [6] was 0% and the “Population Membrane Permeable-Phenotype (%)” value [6] was 5.38% and 1.94%. For the same compound, the “Population Mitochondria Different-Phenotype (%)” value [6] was 11.04% and 20.39%, the “Population Mitotic Cells (%)” value [6] was 89.68% and 83.33% and the “Population Normal (%)” value [6] was 100%.
In the case of `O=C1N=C(NCc2cccs2)S/C1=C\c1ccc2ncccc2c1`, the “Population Apoptotic (%)” value [1] is reported as 11.2% and 8.04%, the “Population Fragmented Nuclei (%)” value [1] is reported as 4.18% and 2.19% and the “Population Hoechst High Intensity Objects (%)” value [1] is reported as 0%. The “Population Membrane Permeable-Phenotype (%)” value [1] was 0%, the “Population Mitochondria Different-Phenotype (%)” value [1] was 30.06% and 18.18% and the “Population Mitotic Cells (%)” value [1] was 88.8% and 91.96%. For the same compound, the “Population Normal (%)” value [1] was 100%, the “Population Pyknosed Nuclei (%)” value [1] was 40.19% and 81.75% and the “Total Cell Count” value [1] was 311 and 137. The “Population Apoptotic (%)” value [2] was 10.71% and 8.85%, the “Population Fragmented Nuclei (%)” value [2] was 2.55% and 5.49% and the “Population Healthy Nuclei (%)” value [2] was 68.88% and 25.61%. For the same compound, the “Population Hoechst High Intensity Objects (%)” value [2] was 0%, the “Population Membrane Permeable-Phenotype (%)” value [2] was 1.48% and 0% and the “Population Mitochondria Different-Phenotype (%)” value [2] was 19.26% and 9.52%. For the same compound, the “Population Mitotic Cells (%)” value [2] was 89.29% and 91.15%, the “Population Normal (%)” value [2] was 100% and the “Population Pyknosed Nuclei (%)” value [2] was 28.57% and 68.9%. For the same compound, the “Population Tubulin-Different-Phenotype (%)” value [2] was 25.93% and 59.52%, the “Total Cell Count” value [2] was 392 and 164 and the “Population Apoptotic (%)” value [3] was 19.59% and 9.09%. The “Population Fragmented Nuclei (%)” value [3] was 2.82% and 3.6%, the “Population Healthy Nuclei (%)” value [3] was 74.35% and 33.09% and the “Population Hoechst High Intensity Objects (%)” value [3] was 0%. For the same compound, the “Population Membrane Permeable-Phenotype (%)” value [3] was 0.63% and 2.17%, the “Population Mitochondria Different-Phenotype (%)” value [3] was 8.54% and 19.57% and the “Population Mitotic Cells (%)” value [3] was 80.41% and 90.91%. The “Population Normal (%)” value [3] was 100%, the “Population Pyknosed Nuclei (%)” value [3] was 22.82% and 63.31% and the “Population Tubulin-Different-Phenotype (%)” value [3] was 10.76% and 13.04%. For the same compound, the “Population Apoptotic (%)” value [4] was 34.38% and 21.57%, the “Population Fragmented Nuclei (%)” value [4] was 2.01% and 4.43% and the “Population Healthy Nuclei (%)” value [4] was 73.87% and 31.01%. The “Population Hoechst High Intensity Objects (%)” value [4] was 0%, the “Population Membrane Permeable-Phenotype (%)” value [4] was 0% and 4.08% and the “Population Mitochondria Different-Phenotype (%)” value [4] was 26.19% and 16.33%. The “Population Mitotic Cells (%)” value [4] was 65.62% and 78.43%, the “Population Normal (%)” value [4] was 100% and the “Population Pyknosed Nuclei (%)” value [4] was 24.12% and 64.56%. For the same compound, the “Population Tubulin-Different-Phenotype (%)” value [4] was 55.78% and 20.41%, the “Total Cell Count” value [4] was 398 and 158 and the “Population Apoptotic (%)” value [5] was 12.66% and 16.95%. The “Population Fragmented Nuclei (%)” value [5] was 2.96% and 1.01%, the “Population Healthy Nuclei (%)” value [5] was 86.89% and 69.35% and the “Population Hoechst High Intensity Objects (%)” value [5] was 0% and 0.5%. The “Population Membrane Permeable-Phenotype (%)” value [5] was 4.14% and 2.17%, the “Population Mitochondria Different-Phenotype (%)” value [5] was 20.41% and 24.64% and the “Population Mitotic Cells (%)” value [5] was 87.34% and 83.05%. For the same compound, the “Population Normal (%)” value [5] was 100% and 99.5%, the “Population Pyknosed Nuclei (%)” value [5] was 10.15% and 29.65% and the “Population Apoptotic (%)” value [6] was 37.04% and 39.66%. The “Population Fragmented Nuclei (%)” value [6] was 1.79% and 5.23%, the “Population Healthy Nuclei (%)” value [6] was 91.3% and 56.86% and the “Population Hoechst High Intensity Objects (%)” value [6] was 0%. The “Population Membrane Permeable-Phenotype (%)” value [6] was 0.84% and 2.3%, the “Population Mitochondria Different-Phenotype (%)” value [6] was 87.68% and 60.92% and the “Population Mitotic Cells (%)” value [6] was 62.96% and 60.34%. For the same compound, the “Population Normal (%)” value [6] was 100% and the “Total Cell Count” value [6] was 391 and 153.
`COc1cc2ncnc(Nc3ccc(Oc4ccccc4)cc3C)c2cc1OC.Cl` was tested, and the “Population Apoptotic (%)” value [1] was 9.24% and 8.93%, the “Population Fragmented Nuclei (%)” value [1] was 2.79% and 1.37% and the “Population Healthy Nuclei (%)” value [1] was 50.51% and 21.92%. The “Population Hoechst High Intensity Objects (%)” value [1] was 0%, the “Population Membrane Permeable-Phenotype (%)” value [1] was 1.51% and 0% and the “Population Mitochondria Different-Phenotype (%)” value [1] was 24.62% and 9.38%. For the same compound, the “Population Mitotic Cells (%)” value [1] was 90.76% and 91.07%, the “Population Normal (%)” value [1] was 100% and the “Population Pyknosed Nuclei (%)” value [1] was 46.7% and 76.71%. The “Population Tubulin-Different-Phenotype (%)” value [1] was 6.53% and 18.75%, the “Total Cell Count” value [1] was 394 and 146 and the “Population Apoptotic (%)” value [2] was 10.53% and 18.75%. For the same compound, the “Population Fragmented Nuclei (%)” value [2] was 1.92% and 2.05%, the “Population Hoechst High Intensity Objects (%)” value [2] was 0% and the “Population Membrane Permeable-Phenotype (%)” value [2] was 0.6% and 0%. For the same compound, the “Population Mitochondria Different-Phenotype (%)” value [2] was 17.86% and 20%, the “Population Mitotic Cells (%)” value [2] was 89.47% and 81.25% and the “Population Normal (%)” value [2] was 100%. The “Population Pyknosed Nuclei (%)” value [2] was 52.05% and 87.67%, the “Total Cell Count” value [2] was 365 and 146 and the “Population Apoptotic (%)” value [3] was 18.7% and 16.84%. For the same compound, the “Population Fragmented Nuclei (%)” value [3] was 0.78% and 1.86%, the “Population Healthy Nuclei (%)” value [3] was 80.12% and 39.13% and the “Population Hoechst High Intensity Objects (%)” value [3] was 0%. The “Population Membrane Permeable-Phenotype (%)” value [3] was 2.13% and 1.59%, the “Population Mitochondria Different-Phenotype (%)” value [3] was 8.53% and 7.94% and the “Population Mitotic Cells (%)” value [3] was 81.3% and 83.16%. For the same compound, the “Population Normal (%)” value [3] was 100%, the “Population Tubulin-Different-Phenotype (%)” value [3] was 10.85% and 3.17% and the “Population Apoptotic (%)” value [4] was 30.37% and 35.11%. The “Population Fragmented Nuclei (%)” value [4] was 2.24% and 2.6%, the “Population Hoechst High Intensity Objects (%)” value [4] was 0.22% and 0% and the “Population Membrane Permeable-Phenotype (%)” value [4] was 0.66% and 0%. The “Population Mitochondria Different-Phenotype (%)” value [4] was 13.58% and 21.05%, the “Population Mitotic Cells (%)” value [4] was 69.63% and 64.89% and the “Population Normal (%)” value [4] was 99.78% and 100%. For the same compound, the “Population Pyknosed Nuclei (%)” value [4] was 30.2% and 85.06%, the “Total Cell Count” value [4] was 448 and 154 and the “Population Fragmented Nuclei (%)” value [5] was 2.53% and 2.04%. The “Population Healthy Nuclei (%)” value [5] was 85.42% and 68.88%, the “Population Hoechst High Intensity Objects (%)” value [5] was 0.14% and 0% and the “Population Membrane Permeable-Phenotype (%)” value [5] was 4.9% and 2.96%. For the same compound, the “Population Mitochondria Different-Phenotype (%)” value [5] was 14.29% and 17.78%, the “Population Mitotic Cells (%)” value [5] was 92.22% and 73.68% and the “Population Normal (%)” value [5] was 99.86% and 100%. The “Population Pyknosed Nuclei (%)” value [5] was 12.06% and 29.08%, the “Population Apoptotic (%)” value [6] was 20.37% and 26.73% and the “Population Fragmented Nuclei (%)” value [6] was 1.69% and 2.03%. The “Population Healthy Nuclei (%)” value [6] was 77.27% and 46.7%, the “Population Hoechst High Intensity Objects (%)” value [6] was 0% and the “Population Membrane Permeable-Phenotype (%)” value [6] was 2.35% and 1.09%. The “Population Mitochondria Different-Phenotype (%)” value [6] was 53.61% and 47.83%, the “Population Mitotic Cells (%)” value [6] was 79.63% and 73.27% and the “Population Normal (%)” value [6] was 100%. For the same compound, the “Population Pyknosed Nuclei (%)” value [6] was 21.04% and 51.27%.
